For test [1], the system named is KB. In words: Cytotoxicity against human KB cells after 3 days by sulforhodamine B assay. It is filed as functional, cell-based.
The nature of test [2]: Cytotoxicity against human KBVIN cells after 3 days by sulforhodamine B assay. It is filed as functional, cell-based. In a few lines: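 KB and vincristine-selected KB-VIN grown in RPMI-1640 with 25 mM HEPES and 10% FBS at 37 °C. KB-VIN challenged with 0.5 μg/mL vincristine every two weeks, drug withdrawn at least one day before use. Seeded at 5000 cells/well, compounds at 20 down to 0.16 μM for 3 days. TCA fixation, SRB stain, absorbance at 562 nm. EC50 interpolated, average of at least two independent determinations.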

For test [3], the system named is BV-2. As to the kind of experiment: Antiinflammatory activity in mouse BV2 cells assessed as inhibition of LPS-induced iNOS-dependent nitrite production after 24 hrs by Griess method. In kind it is functional, cell-based.
In test [4] the test system is BV-2. In words: Antiinflammatory activity in mouse BV2 cells assessed as inhibition of NOX-dependent ROS production up to 50 uM. It is filed as functional, cell-based.
Test [5] in a line: Antiinflammatory activity in human PMNC cells assessed as inhibition of fMLP-induced NOX-dependent ROS production up to 50 uM. In kind it is functional, cell-based.
Test [6] concerns KB. In words: Cytotoxicity against human KB cells at 20 uM after 3 days by sulforhodamine B assay. In kind it is functional, cell-based. In a few lines: (§1)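 KB or KB-VIN cells (KB-VIN held under intermittent 0.5 μg/mL vincristine, withdrawn at least one day before use). Seeded at 5000 cells/well and exposed to compound at 20 μM for 3 days. Cells fixed with TCA, stained with SRB, absorbance read at 562 nm. Value is % inhibition of growth versus untreated cells.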

Test [7] can be described thus: Cytotoxicity against human KBVIN cells at 20 uM after 3 days by sulforhodamine B assay. It is filed as functional. The note with it: 72 h. In a few lines: as §1
Where [8] appears, read: Homo sapiens, KB, 72 h, read-out: EC50.
Where [9] appears, read: Homo sapiens, KBVIN, 72 h, read-out: EC50.
Setting [10] is: Mus musculus, BV-2, 24 h, read-out: IC50.
[11] abbreviates: Mus musculus, BV-2, read-out: IC50.
Where [12] appears, read: Homo sapiens, PMNC, read-out: IC50.

Bounds are passed on as bounds.

As for `C=C(CC[C@@H](C)[C@H]1CC[C@H]2C3=C(C(=O)C[C@]12C)[C@@]1(C)CCC(=O)[C@@H](C)[C@@H]1CC3)C(C)C(=O)O` (stereo not given in full) [ANTCIN A], the EC50 with KB [1] (setting [8]) was 4.9 µM; in test [2] (setting [9]) it was 10 µM. Also, the results for the IC50 (in the test on BV-2 [3] (setting [10]); in the test with BV-2 [4] (setting [11]); in test [5] (setting [12])) were 4.1 µM, 45.9 µM and 29.2 µM, respectively.
Take `C=C(CC[C@@H](C)[C@H]1CC[C@H]2C3=C(C(=O)C[C@]12C)[C@@]1(C)CC[C@@H](O)[C@](C)(O)[C@@H]1C[C@@H]3O)C(C)C(=O)O` (stereo not given in full) [ANTCIN K]: the EC50 result (in the test on KB [1] (kb); in test [2] (kbvin)) was “Not Active” each time. In addition, the IC50 result with BV-2 [3] (bv-2) is “Not Active”; in the test on BV-2 [4] (bv-2), “Not Active”; in test [5] (setting [12]), 47.2 µM.
With `C=C(CC[C@@H](C)[C@H]1CC[C@H]2C3=C(C(=O)[C@H](O)[C@]12C)[C@@]1(C)CC[C@@H](O)[C@@H](C)[C@@H]1C[C@@H]3O)C(C)C(=O)O` (stereo not given in full) [CAMPHORATIN A], the 50% effective concentration (EC50) result (in the test with KB [6] (kb); in test [2] (kbvin)) was “Not Active” in each case.
For the molecule `C=C(CC[C@@H](C)[C@H]1CC[C@H]2C3=C(C(=O)C[C@]12C)[C@@]1(C)CC[C@@H](O)[C@@H](C)[C@@H]1C[C@@H]3O)C(C)C(=O)O` (stereo not given in full) [CAMPHORATIN B], in test [2] (kbvin), the EC50 entry is “Not Active”. Moreover, the half-inhibitory concentration (IC50) with BV-2 [3] (setting [10]) is 15.7 µM; in the test on BV-2 [4] (bv-2), “Not Active”; in test [5] (setting [12]), 32.1 µM.
Consider `C=C(CC[C@@H](C)[C@H]1CC[C@H]2C3=C(C(=O)C[C@]12C)[C@@]1(C)CC[C@@H](O)[C@](C)(O)[C@@H]1CC3=O)C(C)C(=O)O` (stereo not given in full) [CAMPHORATIN C], for which the half-maximal effective concentration (EC50) was 0.3 µM in the test on KB [1] (setting [8]) and 2.3 µM in test [2] (setting [9]).
With `C=C(CC[C@@H](C)[C@H]1CC[C@H]2C3=C(C(=O)C[C@]12C)[C@@]1(C)CCC(=O)[C@@H](C)[C@@H]1C[C@@H]3O)C(C)C(=O)O` (stereo not given in full) [CAMPHORATIN D], the EC50 entry (in the test on KB [1] (kb); in test [2] (kbvin)) was “Not Active” in each case. Besides, the IC50 was 4.2 µM in the test with BV-2 [3] (setting [10]), “Not Active” in the test with BV-2 [4] (bv-2) and 22.6 µM in test [5] (setting [12]).
Turning to `C=C(CC[C@@H](C)[C@H]1CC[C@H]2C3=C(C(=O)C[C@]12C)[C@@]1(C)CC[C@@H](O)[C@@H](C)[C@@H]1CC3=O)C(C)C(=O)OC` (stereo not given in full) [CAMPHORATIN E], the EC50 stood at 0.45 µM with KB [1] (setting [8]) and 2.7 µM in test [2] (setting [9]).
Turning to `C=C(CC[C@@H](C)[C@H]1CC[C@H]2C3=C(C(=O)C[C@]12C)[C@@]1(C)CCC(=O)[C@@H](C)[C@@H]1C[C@@H]3O)C(C)C(=O)OC` (stereo not given in full) [CAMPHORATIN F], the results for the EC50 (in the test with KB [1] (setting [8]); in test [2] (setting [9])) were 2 µM and 2.9 µM, respectively. Moreover, the results for the IC50 (with BV-2 [3] (setting [10]); in the test with BV-2 [4] (bv-2); in test [5] (setting [12])) were 2.5 µM, “Not Active” and 11.2 µM, respectively.
For the molecule `C=C(CC[C@@H](C)[C@H]1CC[C@H]2C3=C(C(=O)C[C@]12C)[C@@]1(C)CCC(=O)[C@@H](C)[C@@H]1C[C@H]3O)C(C)C(=O)O` (stereo not given in full) [CAMPHORATIN G], the figures for the EC50 (in the test on KB [1] (setting [8]); in test [2] (setting [9])) were 15 µM and 17.5 µM, respectively.
As to `C=C(CC[C@@H](C)[C@H]1CC[C@H]2C3=C(C(=O)C[C@]12C)[C@@]1(C)CCC(=O)[C@@H](C)[C@@H]1CC3)C(C)C` [CAMPHORATIN H], the concentration giving a half-maximal response (EC50) entry (with KB [1] (kb); in test [2] (kbvin)) was “Not Active” throughout.
Take `C[C@H](/C=C/[C@H](C)[C@H](C)CO)[C@H]1CC[C@H]2C3=CC[C@H]4CC(=O)CC[C@]4(C)[C@H]3CC[C@]12C` [CAMPHORATIN I]: the concentration giving a half-maximal response (EC50) result (in the test on KB [1] (kb); in test [2] (kbvin)) was “Not Active” each time. Also, the 50% inhibitory concentration (IC50) in the test on BV-2 [3] (setting [10]) is 12.7 µM; with BV-2 [4] (bv-2), “Not Active”; in test [5] (setting [12]), 17.5 µM.
For the molecule `C=C(CC[C@@H](C)[C@H]1CC[C@@H]2C3=C(C(=O)C[C@@]21C)[C@@]1(C)CCC(=O)[C@@H](C)[C@@H]1CC3)C(C)C(=O)OC` (stereo not given in full) [CAMPHORATIN J], the EC50 entry (with KB [1] (kb); in test [2] (kbvin)) was “Not Active” each time. Moreover, the IC50 with BV-2 [3] (setting [10]) was 1.6 µM; with BV-2 [4] (bv-2), “Not Active”; in test [5] (setting [12]), 15.8 µM.
For `c1ccc2c(c1)[I+]c1ccccc1-2` [DIPHENYLENEIODONIUM], the IC50 in the test on BV-2 [4] (setting [11]) is 0.4 µM.
Consider `CC(C)[C@@H](C)/C=C/[C@@H](C)[C@H]1CC[C@@H]2[C@]1(C)CC[C@H]1[C@]23C=C[C@]2(C[C@@H](O)CC[C@]12C)OO3` [ERGOSTEROL PEROXIDE], for which the half-inhibitory concentration (IC50) in the test on BV-2 [3] (setting [10]) was 6.3 µM; with BV-2 [4] (bv-2) it was “Not Active”; in test [5] (setting [12]), 20.3 µM.
On to `CC(C)[C@@H](C)/C=C/[C@@H](C)[C@H]1CC[C@H]2C3=CC=C4C[C@@H](O)CC[C@]4(C)[C@H]3CC[C@]12C` [ERGOSTEROL], for which the results for the concentration for half-maximal inhibition (IC50) (in the test with BV-2 [3] (setting [10]); with BV-2 [4] (bv-2); in test [5] (setting [12])) were 30.6 µM, “Not Active” and 27.9 µM, respectively.
For the molecule `COc1cc([C@@H]2c3cc4c(cc3[C@@H](O[C@@H]3O[C@@H]5CO[C@@H](C)O[C@H]5[C@H](O)[C@H]3O)[C@H]3COC(=O)[C@H]23)OCO4)cc(OC)c1O` [ETOPOSIDE], the concentration giving a half-maximal response (EC50) in the test on KB [1] (setting [8]) is 4.5 µM; in test [2] (setting [9]), over 36 µM.
With `C=C(CC[C@@H](C)[C@H]1CC[C@H]2C3=C(C[C@H](O)[C@]12C)[C@@]1(C)CC[C@@H](O)[C@@H](C)[C@@H]1CC3=O)C(C)C(=O)OC` (stereo not given in full) [METHYL ANTCINATE H], the EC50 result (in the test with KB [1] (kb); in test [2] (kbvin)) was “Not Active” each time. Moreover, the IC50 with BV-2 [3] (setting [10]) was 2.5 µM; with BV-2 [4] (setting [11]), 16 µM; in test [5] (setting [12]) it was 18.1 µM.
As to `C=C(CC[C@@H](C)[C@H]1CC[C@H]2C3=C(C(=O)C[C@]12C)[C@@]1(C)CCC(=O)[C@@H](C)[C@@H]1CC3=O)C(C)C(=O)OC` (stereo not given in full) [ZHANKUIC ACID A METHYL ESTER], the inhibition at 20 µM is 25% in test [7] and 21% in the test with KB [6] (Homo sapiens, KB, 72 h). Moreover, the EC50 (in the test on KB [1] (setting [8]); in test [2] (setting [9])) was over 20 µM in each case. The half-inhibitory concentration (IC50) is 0.6 µM in the test on BV-2 [3] (setting [10]), “Not Active” in the test with BV-2 [4] (bv-2) and 8.4 µM in test [5] (setting [12]).
For `C=C(CC[C@@H](C)[C@H]1CC[C@H]2C3=C(C(=O)C[C@]12C)[C@@]1(C)CCC(=O)[C@@H](C)[C@@H]1CC3=O)C(C)C(=O)O` (stereo not given in full) [ZHANKUIC ACID A], the results for the EC50 (in the test with KB [1] (setting [8]); in test [2] (setting [9])) were 3 µM and 6.2 µM, respectively. The values for the IC50 (in the test with BV-2 [3] (setting [10]); in the test with BV-2 [4] (bv-2); in test [5] (setting [12])) were 3.6 µM, “Not Active” and 22.1 µM, respectively.
As for `C=C(CC[C@@H](C)[C@H]1CC[C@H]2C3=C(C(=O)C[C@]12C)[C@@]1(C)CC[C@@H](O)[C@@H](C)[C@@H]1CC3=O)C(C)C(=O)O` (stereo not given in full) [ZHANKUIC ACID B], the results for the EC50 (with KB [1] (setting [8]); in test [2] (setting [9])) were 7.3 µM and 8.5 µM, respectively. The IC50 was 9.6 µM in the test with BV-2 [3] (setting [10]), “Not Active” in the test with BV-2 [4] (bv-2) and “Not Active” in test [5] (pmnc).
With `C=C(CC[C@@H](C)[C@H]1CC[C@H]2C3=C(C(=O)[C@H](O)[C@]12C)[C@@]1(C)CC[C@@H](O)[C@@H](C)[C@@H]1CC3=O)C(C)C(=O)O` (stereo not given in full) [ZHANKUIC ACID C], the EC50 in the test with KB [1] (setting [8]) is 15.5 µM; in test [2] (setting [9]), 6.4 µM. For the same molecule, the IC50 with BV-2 [3] (setting [10]) was 16.2 µM; in the test on BV-2 [4] (setting [11]), 40.3 µM; in test [5] (pmnc), “Not Active”.

The values are drawn from ChEMBL document CHEMBL1641397, “Camphoratins A-J, potent cytotoxic and anti-inflammatory triterpenoids from the fruiting body of Taiwanofungus camphoratus” (J Nat Prod, 2010).
